Assay results published in ChEMBL document CHEMBL1157864, “Synthesis of some novel 2-substituted-5-[isopropylthiazole] clubbed 1,2,4-triazole and 1,3,4-oxadiazoles as potential antimicrobial and antitubercular agents” (Eur J Med Chem, 2010).
Converted amounts (≈) assume the structure as drawn.

Legend:
Klebsiella pneumoniae = experiment: Antimicrobial activity against Klebsiella pneumoniae ATCC 10031 after 24 hrs by broth microdilution assay; assay type: functional; conditions: ATCC 10031, 24 h
Summary of the method: (§1)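 Broth dilution MIC. Stock is 10 mg compound in 1 mL DMSO, serially diluted in Mueller–Hinton broth for bacteria or Sabouraud liquid medium for yeasts and mould. Tubes are inoculated at 10⁵ cfu/mL and incubated at 37 °C for 24 h. Controls are medium alone and medium with DMSO at matching dilutions. MIC is the lowest concentration giving complete growth inhibition.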

Saccharomyces cerevisiae = experiment: Antimicrobial activity against Saccharomyces cerevisiae ATCC 9763 after 24 hrs by broth microdilution assay; assay type: functional; conditions: ATCC 9763, 24 h; summary of the method: as §1
[1] = system: Mycobacterium tuberculosis; experiment: Antimycobacterial activity against Mycobacterium tuberculosis H37Rv after 21 days by broth dilution assay; assay type: functional; conditions: 504 h
Summary of the method: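 Middlebrook 7H9 broth with 10% albumin-dextrose-catalase and 0.2% glycerol; frozen culture thawed, diluted to 10⁵ cfu/mL and used as inoculum. Compounds taken up in DMSO and diluted twice in broth, 1.3% DMSO final. Incubated at 37 °C. Growth judged by eye against drug-free and inoculum-free controls and isoniazid. MIC is the lowest concentration inhibiting ≥99% of the starting population.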

Aspergillus niger = experiment: Antimicrobial activity against Aspergillus niger ATCC 6275 after 24 hrs by broth microdilution assay; assay type: functional; conditions: ATCC 6275, 24 h; summary of the method: as §1
Bacillus subtilis = experiment: Antimicrobial activity against Bacillus subtilis ATCC 60511 after 24 hrs by broth microdilution assay; assay type: functional; conditions: ATCC 60511, 24 h; summary of the method: as §1
Escherichia coli = experiment: Antimicrobial activity against Escherichia coli ATCC 10536 after 24 hrs by broth microdilution assay; assay type: functional; conditions: ATCC 10536, 24 h; summary of the method: as §1
A549 = experiment: Cytotoxicity against human A549 cells at 250 uM; assay type: cell-based; conditions: a549, 250 µM
Summary of the method: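 A549 lung adenocarcinoma cells are grown with fetal bovine serum. Compounds are taken from 10 mM DMSO stocks stored at −20 °C and diluted in culture medium, with treatments at 50–250 µM. Viability is read by MTT assay against untreated cells and a DMSO vehicle control.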

Enterococcus faecalis = experiment: Antimicrobial activity against Streptococcus faecalis ATCC 14506 after 24 hrs by broth microdilution assay; assay type: functional; conditions: ATCC 14506, 24 h; summary of the method: as §1
Pseudomonas aeruginosa = experiment: Antimicrobial activity against Pseudomonas aeruginosa ATCC 10145 after 24 hrs by broth microdilution assay; assay type: functional; conditions: ATCC 10145, 24 h; summary of the method: as §1
Staphylococcus aureus = experiment: Antimicrobial activity against Staphylococcus aureus ATCC 11632 after 24 hrs by broth microdilution assay; assay type: functional; conditions: ATCC 11632, 24 h; summary of the method: as §1
Candida tropicalis = experiment: Antimicrobial activity against Candida tropicalis ATCC 1369 after 24 hrs by broth microdilution assay; assay type: functional; conditions: ATCC 1369, 24 h; summary of the method: as §1

| Structure (SMILES) | MIC (Klebsiella pneumoniae) [µg/mL] | MIC (Saccharomyces cerevisiae) [µg/mL] | MIC [1] [µg/mL] | MIC (Aspergillus niger) [µg/mL] | MIC (Bacillus subtilis) [µg/mL] | MIC (Escherichia coli) [µg/mL] | Activity (A549) | MIC (Enterococcus faecalis) [µg/mL] | MIC (Pseudomonas aeruginosa) [µg/mL] | MIC (Staphylococcus aureus) [µg/mL] | MIC (Candida tropicalis) [µg/mL] |
| --- | --- | --- | --- | --- | --- | --- | --- | --- | --- | --- | --- |
| CC(C)c1csc(-c2nnc(-c3ccc([N+](=O)[O-])cc3)o2)n1 | 62.5 (≈ 198 µM) | 16 (≈ 50.6 µM) | 62.5 (≈ 198 µM) | 31.2 (≈ 98.8 µM) | 31.2 (≈ 98.8 µM) | 125 (≈ 395 µM) | 50% | 31.2 (≈ 98.8 µM) | 31.2 (≈ 98.8 µM) | 16 (≈ 50.6 µM) | 16 (≈ 50.6 µM) |
| CC(=O)N1N=C(c2nc(C(C)C)cs2)OC1(C)C | 125 (≈ 468 µM) | 62.5 (≈ 234 µM) | 125 (≈ 468 µM) | 62.5 (≈ 234 µM) | 125 (≈ 468 µM) | 125 (≈ 468 µM) |  | 125 (≈ 468 µM) | 125 (≈ 468 µM) | 62.5 (≈ 234 µM) | 62.5 (≈ 234 µM) |
| CC(=O)N1N=C(c2nc(C(C)C)cs2)OC1(C)c1ccccc1 (centres undefined) | 62.5 (≈ 190 µM) | 125 (≈ 379 µM) | 62.5 (≈ 190 µM) | 62.5 (≈ 190 µM) | 62.5 (≈ 190 µM) | 62.5 (≈ 190 µM) |  | 31.2 (≈ 94.9 µM) | 31.2 (≈ 94.9 µM) | 31.2 (≈ 94.9 µM) | 31.2 (≈ 94.9 µM) |
| CC(=O)N1N=C(c2nc(C(C)C)cs2)OC1(C)c1ccc(Cl)cc1 (centres undefined) | 8 (≈ 22 µM) | 62.5 (≈ 172 µM) | 16 (≈ 44 µM) | 62.5 (≈ 172 µM) | 31.2 (≈ 85.9 µM) | 8 (≈ 22 µM) | Toxic | 62.5 (≈ 172 µM) | 8 (≈ 22 µM) | 16 (≈ 44 µM) | 31.2 (≈ 85.9 µM) |
| Cc1ccc(/C=N/n2c(S)nnc2-c2nc(C(C)C)cs2)cc1 | 125 (≈ 364 µM) | 31.2 (≈ 91 µM) | 32.5 (≈ 94.6 µM) | 16 (≈ 46.6 µM) | 31.2 (≈ 91 µM) | 125 (≈ 364 µM) | 50% | 125 (≈ 364 µM) | 31.2 (≈ 91 µM) | 31.2 (≈ 91 µM) | 31.2 (≈ 91 µM) |
| CC(C)c1csc(-c2nnc(S)n2/N=C/c2ccccc2Cl)n1 | 8 (≈ 22 µM) | 31.2 (≈ 85.9 µM) | 4 (≈ 11 µM) | 16 (≈ 44 µM) | 4 (≈ 11 µM) | 62.5 (≈ 172 µM) | 50% | 8 (≈ 22 µM) | 16 (≈ 44 µM) | 31.2 (≈ 85.9 µM) | 31.2 (≈ 85.9 µM) |
